Assay results from ChEMBL document CHEMBL3352626, “Synthesis and biological evaluation of novel oxindole-based RTK inhibitors as anti-cancer agents” (Bioorg Med Chem, 2014).

Key:
[1] = tested on: U-251; test: Antiproliferative activity against human U251 cells at 10 uM after 72 hrs by MTS assay; type: functional
Procedure, shortened: (§1)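 Single-concentration screen. Cells at 4 × 10^4 cells/ml, seeded and incubated overnight, then given 10 µM compound in DMSO for 72 h (37 °C, 5% CO2), with DMSO-only controls. MTS added for 4 h and A490 read. Percent inhibition = (1 − OD490 treated/OD490 control) × 100, from triplicate experiments.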

[2] = Antiproliferative activity against human SGC7901 cells at 10 uM after 72 hrs by MTS assay; type: functional, SGC-7901
[3] = Antiproliferative activity against human H460 cells at 10 uM after 72 hrs by MTS assay; type: functional, NCI-H460
[4] = tested on: A549; test: Antiproliferative activity against human A549 cells at 10 uM after 72 hrs by MTS assay; type: functional
[5] = Antiproliferative activity against human PM8910 cells at 10 uM after 72 hrs by MTS assay; type: functional
[6] = Antiproliferative activity against human SKBR3 cells at 10 uM after 72 hrs by MTS assay; type: functional, SK-BR-3; procedure, shortened: as §1
[7] = tested on: NCI-H1975; test: Antiproliferative activity against human NCI-H1975 cells at 10 uM after 72 hrs by MTS assay; type: functional; procedure, shortened: as §1
[8] = Antiproliferative activity against human Bel7402 cells at 10 uM after 72 hrs by MTS assay; type: functional, Bel-7402
[9] = Antiproliferative activity against human HCC827 cells at 10 uM after 72 hrs by MTS assay; type: functional

| Compound | Activity [1] [%] | Activity [2] [%] | Activity [3] [%] | Activity [4] [%] | Activity [5] [%] | Activity [6] [%] | Activity [7] [%] | Activity [8] [%] | Activity [9] [%] |
| --- | --- | --- | --- | --- | --- | --- | --- | --- | --- |
| O=C1Nc2ccc(Cl)cc2/C1=N/NC(=O)c1ccc(N2CCOCC2)c([N+](=O)[O-])c1 | -8.37 | 0.54 | 7.06 | 7.93 | 8.98 | 11.88 | 17.93 | 0.27 | 3.85 |
| Cc1cc2cc(/N=C3\C(=O)Nc4ccc(Cl)cc43)ccc2[nH]1 | 7.94 | 7.05 | 8.51 | 7.35 | 12.97 | 9.84 | 26.35 | 6.73 | 23.12 |
| O=C1Nc2ccccc2/C1=C/c1ccc(N2CCN(C(=O)c3ccccc3)CC2)cc1 | 11.33 | 23.7 | 35.67 | 23.47 | 40.43 | 27.26 | 42.39 | 30.87 | 53.47 |
| Cn1cc(/C=C2/C(=O)Nc3ncccc32)c2ccccc21 | -0.65 | 22.39 | 19.17 | 11.36 | 22.23 | 8.29 | 38.04 | 24.47 | 37.21 |
| COc1cc(OC)c(/C=C2\C(=O)Nc3ncccc32)c(OC)c1 | 7.46 | 35.63 | 53.98 | 39.96 | 41.21 | 2.1 | 66.49 | 40.41 | 17.03 |
